Converted amounts (≈) assume the structure as drawn. The source made the active and inactive calls. The rule behind the calls is not given here.
What was measured:
[1] = system: Nakaseomyces glabratus; experiment: Antifungal activity against Candida glabrata isolate 21230 at 2 mM; type: functional, organism-based
Method in brief: (§1)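 Compound incorporated at 2 mM into YEPD agar. Cell suspensions at 10^7 down to 10^3 cells per ml were spotted at 10 µl each, dried and incubated 48 h at 37°C. Growth was compared with spots on YEPD agar without inhibitor.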

[2] = system: Nakaseomyces glabratus; experiment: Antifungal activity against Candida glabrata isolate 21229 with missense mutation in ERG6 gene at 2 mM; type: functional, organism-based; method in brief: as §1
[3] = system: Nakaseomyces glabratus; experiment: Antifungal activity against Candida glabrata isolate 21230 with silent mutations in ERG4, ERG5 genes and nonsense mutation in ERG6 gene by disk diffusion method; type: functional
[4] = system: Nakaseomyces glabratus; experiment: Antifungal activity against wild-type Candida glabrata isolate 21231 by disk diffusion method; type: functional
[5] = system: Nakaseomyces glabratus; experiment: Antifungal activity against Candida glabrata isolate 21230 with silent mutation in ERG4, ERG5 genes and nonsense mutation in ERG6 gene by Etest method; type: functional
[6] = system: Nakaseomyces glabratus; experiment: Antifungal activity against wild-type Candida glabrata isolate 21231 by Etest method; type: functional
[7] = system: Nakaseomyces glabratus; experiment: Antifungal activity against Candida glabrata isolate 21230C by disk diffusion method; type: functional
Method in brief: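 The strain is the ura3 derivative of clinical isolate 21230 complemented with a centromeric plasmid carrying wild-type ERG6, tested as for the parent isolate. Isolates were maintained on YEPD agar.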

Row | Molecule | Activity [1] | Activity [2] | inhibition zone (IZ) [3] [mm] | inhibition zone (IZ) [4] [mm] | MIC [5] [µg/mL] | MIC [6] [µg/mL] | inhibition zone (IZ) [7] [mm]
1 | Cn1c(=O)c2c(ncn2C)n(C)c1=O | Active | Active |  |  |  |  | 
2 | NYSTATIN |  |  | 19 | 31 |  |  | 
3 | OC(Cn1cncn1)(Cn1cncn1)c1ccc(F)cc1F [FLUCONAZOLE] |  |  | 29 | 21 | 1 (≈ 3.27 µM) | 6 (≈ 19.6 µM) | 
4 | CC(=O)N1CCN(c2ccc(OCC3COC(Cn4ccnc4)(c4ccc(Cl)cc4Cl)O3)cc2)CC1 (stereo not drawn) [KETOCONAZOLE] |  |  | 43 | 33 | 0.064 (≈ 0.12 µM) | 0.19 (≈ 0.358 µM) | 
5 | Clc1ccc(COC(Cn2ccnc2)c2ccc(Cl)cc2Cl)c(Cl)c1 (stereo not drawn) [MICONAZOLE] |  |  | 29 | 21 |  |  | 
6 | C[C@@H](c1ncncc1F)[C@](O)(Cn1cncn1)c1ccc(F)cc1F [VORICONAZOLE] |  |  | 39 | 30 |  |  | 
7 | Clc1ccc(COC(Cn2ccnc2)c2ccc(Cl)cc2Cl)cc1 (stereo not drawn) [ECONAZOLE] |  |  | 35 | 25 |  |  | 
8 | C[C@@H]1[C@H](O)[C@@H](C)/C=C/C=C/C=C/C=C/C=C/C=C/C=C/[C@H](O[C@@H]2O[C@H](C)[C@@H](O)[C@H](N)[C@@H]2O)C[C@@H]2O[C@](O)(C[C@@H](O)C[C@@H](O)[C@H](O)CC[C@@H](O)C[C@@H](O)CC(=O)O[C@H]1C)C[C@H](O)[C@H]2C(=O)O [AMPHOTERICIN B] |  |  | 13 | 27 | 0.125 (≈ 0.135 µM) | 0.047 (≈ 0.0509 µM) | 29
